Screening data (PubChem BioAssay)
CHO parental Ca – ATP-evoked calcium signal inhibitors, parental CHO, primary screen, counter-screen for OX1R antagonist project, cell-based, fluorescence, Fluo-8 calcium dye; parental CHO-K1, ATP-induced calcium, Fluo-8 fluorescence; inhibition, % at 5.6 µM; AID 463079, 2010; hit rate 0.63% among 330,000;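 active = inhibition above that plate's mean sample inhibition plus 3 SD, cut at about 26% in these data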
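Measured by: calcium-sensitive Fluo-8 fluorescence / Test system: CHO parental line / Controls: ATP-challenged DMSO wells low, unchallenged DMSO wells high / Measure: % inhibition / Compound: single nominal dose of 5.6 µM per compound / Replicates: single well per compound, no replicates / Reagent: ATP as calcium-mobilizing challenge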
V1R ag counter – agonists of human V1a receptor, primary screen, counter-screen for OXTR agonist project, fluorescence, CHO-V1R cells | Vasopressin V1a receptor (Homo sapiens), P37288 | Fluo-8 calcium fluorescence, agonist mode; 0% DMSO, 100% 3 nM vasopressin | activation, % at 3 µM | hit rate 0.25% among 320,000 | AID 2797, 2010;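 active = activation above the mean activation of all tested compounds plus 3 SD, per screening run, cut at about 20% in these data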;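 also: signal is peak over basal fluorescence ratio across a 100 second FLIPR read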
Target sequence (P37288 whole entry, looked up): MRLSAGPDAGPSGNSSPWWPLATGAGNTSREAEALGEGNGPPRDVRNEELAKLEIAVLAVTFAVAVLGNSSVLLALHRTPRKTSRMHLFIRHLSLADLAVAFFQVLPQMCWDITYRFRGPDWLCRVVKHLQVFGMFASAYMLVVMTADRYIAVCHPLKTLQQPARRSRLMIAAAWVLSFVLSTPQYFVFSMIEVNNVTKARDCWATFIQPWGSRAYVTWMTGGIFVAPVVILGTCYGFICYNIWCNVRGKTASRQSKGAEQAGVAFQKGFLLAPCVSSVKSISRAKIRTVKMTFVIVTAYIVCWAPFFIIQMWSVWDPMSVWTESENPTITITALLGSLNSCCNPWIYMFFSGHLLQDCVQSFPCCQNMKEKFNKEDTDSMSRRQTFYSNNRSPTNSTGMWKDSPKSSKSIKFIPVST
OXTR agonist – human OXTR agonists, primary screen, fluorescence, CHO-OTR cells, Fluo-8 calcium. Oxytocin receptor (Homo sapiens), P30559. Fluo-8 calcium fluorescence; normalized: DMSO 0%, oxytocin 100%. activation, % at 3 µM. hit rate 0.32% among 320,000. AID 2435, 2010;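 active = activation above the mean of all tested compounds plus 3 SD, cutoff set per screening run, cut at about 20% in these data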;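 also: peak over basal fluorescence ratio from a 100 s FLIPR kinetic read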
OX1R antag-1 – OX1R (HCRTR1) antagonists, primary screen, fluorescence, CHO/OX1R cells, Fluo-8 calcium, orexin A. hit rate 0.43% among 330,000. inhibition, % at 5 µM. Fluo-8 calcium fluorescence. AID 434989, 2010;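 active = inhibition above its plate's threshold, mean inhibition of all tested compounds on the plate plus 3 SD, cut at about 37% in these data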
OX1R antag-2 – antagonists of human orexin 1 receptor (OX1R) | Orexin/Hypocretin receptor type 1 (Homo sapiens), O43613 | OX1R-expressing cells, FRET antagonist read-out | inhibition, % at 6.6 µM | hit rate 1.8% among 330,000; in the data active = inhibition mostly above about 38%, no sharp cut-off; inactive = mostly below about 40%
OXTR potentiator – human OXTR potentiators, primary screen, fluorescence, CHO-OTR cells, Fluo-8 calcium; Fluo-8 calcium fluorescence, potentiator mode; 0% = oxytocin EC15, 100% = EC100; activation, % at 3 µM; hit rate 0.061% among 320,000; AID 2445, 2010;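 active = activation above that plate's cutoff, the mean activation of tested compounds plus 3 SD, cut at about 6.6% in these data, passing the limit was not always enough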
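Measured by – Fluo-8 calcium dye fluorescence · Test system – human OTR in CHO cells · Dosing – one concentration, 3.0 µM compound · Controls – EC15 oxytocin alone as 0%, 75 nM oxytocin as 100% · Evaluation – normalized max/min fluorescence ratio, % activation · Timing – 6 min pre-incubation, 100 s read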
Each line names hits and unclear results; the compound was inactive in the other large screens. The list is not random: actives were taken first. Their share in the collection is about 2.6%.

Nn1cnnc1N/N=C/c1ccc(Cl)c([N+](=O)[O-])c1	OX1R antag-2 61.1
O=S(=O)(NCC1CCCO1)c1cccc2nsnc12 (centres undefined)	OX1R antag-2 41.5
COc1cccc(/C=C(/C(=O)OCC(=O)NC2CCCC(C)C2C)c2ccccc2)c1 (centres undefined)	CHO parental Ca 65.3
COc1ccc(C(=O)N/N=C/c2sc3ccccc3c2O)cc1	none
CC(=O)c1c(C)[nH]c(C(=O)Nc2cccc(C#N)c2)c1C	none
COc1ccccc1N1CN(S(=O)(=O)c2ccc(C)cc2)c2nc3ccccc3nc21	none
Cc1ccc(/C=N/n2c(C3CCCCC3)n[nH]c2=S)cc1	CHO parental Ca 43
COc1ccccc1NC(=O)Nc1nnc(-c2ccco2)s1	OX1R antag-2 31.8
Cc1cccc2cc(C#N)c(NCCNS(=O)(=O)c3ccccc3)nc12	OX1R antag-2 58.0
CC(C)(C)NC(=S)N/N=C\c1ccc(-c2ccc([N+](=O)[O-])cc2)o1	none
N#C/C(=C(/O)c1ccc2c(c1)OCO2)c1nc2cc(C(F)(F)F)ccc2s1	OX1R antag-2 58
COc1ccc(-c2csc(Nc3ccc(S(N)(=O)=O)cc3)n2)cc1OC	none
COc1ccc(N(C)S(=O)(=O)c2ccc3c(c2)CCN3C(=O)C2CC2)c(OC)c1	none
S=C(Nc1ccc(Oc2ccccc2)cc1)Nc1cccnc1	none
CCCc1cc(C(=O)N2CCCC(C(=O)c3ccc(Cl)cc3)C2)n(C)n1 (centres undefined)	none
O=C(Nc1ccc(Br)cc1)NC1CCCCCCC1	CHO parental Ca 40
FC(F)Oc1ccc(NC(=S)NC2CCCCCCC2)cc1	CHO parental Ca 37.2
CN(C)C=Nc1ccc2nc3c(cc2c1)[nH]c1ccccc13	OX1R antag-2 55
CCNc1ccc(C(=O)OCC(=O)NCCN2C(=O)CSC2=O)cc1[N+](=O)[O-]	OX1R antag-2 68
Cc1ccc(-c2csc(NCCn3c(-c4ccncc4)nc4ccccc43)n2)cc1	OX1R antag-2 60.0
CC(OC(=O)c1nc(Cl)ccc1Cl)C(=O)Nc1ccc2c(c1)OCCO2 (centres undefined)	none
CCc1ccccc1N1CC(C(=O)Nc2cc(S(=O)(=O)N3CCCC3)ccc2Cl)CC1=O (centres undefined)	none
O=C(C[C@@H]1C/C=C\C[C@H](Cc2ccc(F)cc2)C(=O)OCCNC1=O)N[C@H](CO)Cc1ccccc1	none
COc1ccc(NC(C)=O)cc1NC(=O)c1ccc2ccccc2c1	none
CCCN(C(=O)CSCc1ccccc1C)c1c(N)n(Cc2ccccc2)c(=O)[nH]c1=O	none
O=C1C2C3C=CC(C3)C2C(=O)N1c1ccc(N2CCN(c3ccccn3)CC2)c([N+](=O)[O-])c1 (centres undefined)	CHO parental Ca 63.2
CN(C(=O)c1ccc(NC(=O)Cc2ccc([N+](=O)[O-])cc2)cc1)C1CCCC1	V1R ag counter 21, OXTR agonist 22
Cc1ccc(/C=C2\SC(=S)N(CCC(=O)NNC(=O)c3cccnc3)C2=O)cc1	none
O=C(Cn1ncc2c1-c1ccccc1OC2)N(Cc1ccco1)C1CCCCC1	OX1R antag-2 37
O=C(N/N=C/c1cccc(Cl)c1)C(c1ccncc1)N1CCOCC1 (centres undefined)	none
O=C(NCc1ccccc1Cl)c1nnc(CS(=O)(=O)c2ccccc2)o1	none
Cc1ccccc1-c1nc(CS(=O)CC(=O)NC(C)CCc2ccccc2)c(C)o1 (centres undefined)	none
C=CCC[C@H](Cc1ccc(F)cc1)C(=O)OC[C@@H](NC(=O)[C@@H](CC=C)CC(=O)N(CCO)Cc1ccccc1)C(C)(C)C	none
COc1ccc(CNC(=O)CN2C(=O)c3ccc([N+](=O)[O-])cc3C2=O)cc1	OX1R antag-2 76.3
O=C(Nc1nccs1)c1ccc([N+](=O)[O-])cc1	OX1R antag-2 42
Cc1cc(NC(=O)c2ccc([N+](=O)[O-])cc2)n(CCC#N)n1	OX1R antag-2 46
CC(C)NC(=O)N(C)C[C@H]1Oc2ccc(NC(=O)NC3CCCCC3)cc2C(=O)N([C@H](C)CO)C[C@@H]1C	none
CCOc1ccc2[nH]c(C(=O)N/N=C/c3cc(OC)c(OC)c(OC)c3)cc2c1	none
Cc1ccccc1NC(=O)CSc1nnc2ccc(-c3ccccn3)nn12	OX1R antag-2 55
C=CCn1c(=O)c2ccccc2n2c(SCC(C)=O)nnc12	none
CCCCCCC[C@@H](C/C=C/CCC(=O)N(C)C/C(=C/Cl)C/C(=C\C(=O)N1CC(OC)=CC1=O)OC)OC	OX1R antag-1 57.1, OX1R antag-2 41.8
COc1ccccc1C(CNc1ncccc1[N+](=O)[O-])N(C)C (centres undefined)	OX1R antag-2 67.2
CC(C)(C)c1ccc(OCC(=O)O/N=C(\N)c2ccncc2)cc1	none
O=C(O)c1ccc(Nc2ccc(F)c(F)c2)c([N+](=O)[O-])c1	none
O=C(CCNS(=O)(=O)c1ccc(Br)cc1)NCCCSc1ccccc1	none
CCOc1ccc(S(=O)(=O)Nc2ccc(C(=O)N3CCCC3)cc2)cc1	none
CC(C)(C)c1cc[n+](-c2[nH]c(=O)sc2/C=N/N=C(\[O-])c2cccnc2)cc1	OX1R antag-2 58.1
CCCCNc1c(-c2cccc(-c3ccc(OC)cc3)c2)nc2cc(C)ccn12	CHO parental Ca 65
Cc1nnc(N/N=C\c2ccc(-c3ccccc3[N+](=O)[O-])o2)n1N	OX1R antag-2 56
O=C(NNc1c(Cl)cc(Cl)cc1Cl)c1cccc([N+](=O)[O-])c1	CHO parental Ca 48.4
COC(=O)/C(C#N)=C/c1c[nH]c2ccccc12	none
COc1ccc(CCn2c(=N)c(C(=O)NCCN3CCOCC3)cc3c(=O)n4ccccc4nc32)cc1OC	OX1R antag-2 50.4
COc1ccc(CNCC(O)COc2ccc(C(C)(C)c3ccccc3)cc2)cc1 (centres undefined)	CHO parental Ca 36.4
O=C(Nc1ccc([N+](=O)[O-])cc1)Nc1ccc(OC(F)F)c(Cl)c1	CHO parental Ca 100.2, OX1R antag-1 84.2, OX1R antag-2 76.2
Cn1c2ccsc2c2ncn(Cc3ccccc3F)c(=O)c21	OX1R antag-2 41.7
Nn1cnnc1N/N=C/c1ccccc1C(F)(F)F	none
O=C(NC(=S)N1CCN(Cc2ccccc2)CC1)c1ccco1	CHO parental Ca 100
COc1cc(Cl)c(NS(=O)(=O)c2cc3[nH]c(=O)c(=O)[nH]c3cc2C)c(OC)c1	none
